According to publication PMC8214312 (Journal of medicinal chemistry, 2021):
Values joined by “and” are separate entries in the source; they are usually repeats but may differ in a detail not shown here. Equal entries are not always repeated. Values belong to the compound of their own block, whether it stands above or below them.

Tests used:
[1] = test system: DPP-IV; conditions: read-out: IC50 DPP-IV; cited from earlier work
[2] = test system: FAP-positive U87 cells; assay: Cellular uptake of [111In]QCP02 in U87 cells; format: cell-based, human; conditions: 0.037 MBq, 30 min at 37 °C
[3] = test system: FAP-negative PC3 cells; assay: Cellular uptake of [111In]QCP02 in PC3 cells; format: cell-based, human; conditions: 0.037 MBq, 30 min at 37 °C
[4] = test system: FAP-positive U87 xenograft; assay: Ex vivo biodistribution of [111In]QCP02, U87 xenograft; parameters: species or system NOD/SCID mice
Method in brief: (§1)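 Male NOD/SCID mice (6–8 weeks) carried subcutaneous xenografts of 1 million U87 cells (left upper flank) and PC3 cells (right upper flank) in HBSS, used at 100–300 mm3. Radioligand was given as 0.37 MBq in 200 μL saline (<10% ethanol) via the tail vein. Groups (n = 4) were killed by CO2 at 5 min, 30 min, 1, 3, 6, 10 and 28 h. Weighed tissues were gamma-counted, decay-corrected against a standard dilution of the dose, and expressed as %ID/g.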

[5] = test system: FAP-negative PC3 xenograft; assay: Ex vivo biodistribution of [111In]QCP02, PC3 xenograft; parameters: species or system NOD/SCID mice
Method in brief: as §1

[6] = test system: U87 and PC3 tumor xenografts; assay: SPECT-CT imaging of [111In]QCP02 in tumor-bearing mice; format: in vivo, NOD/SCID mice
[7] = test system: FAP-positive cell lines (U87, NCIH228, and SKMEL24); conditions: inhibitor 10^-10 to 10^-4 M, then 25 nM QCP01 for 1 h at 37 °C
[8] = test system: FAP; conditions: read-out: IC50 FAP; cited from earlier work
[9] = test system: FAP-positive cell lines (NCIH2228, U87, and SKMEL24); assay: In vitro fluorescence binding of QCP01 to FAP-positive cell lines; format: cell-based, human; conditions: 1 h incubation, range 50-0.78 nM
[10] = test system: FAP-negative cell lines (PC3, NCIH226, and HCT116); assay: In vitro fluorescence binding of QCP01 to FAP-negative cell lines; format: cell-based, human; conditions: any of the concentrations tested (50-0.78 nM)
[11] = test system: U87 and PC3 tumor xenografts; assay: NIRF imaging of QCP01 in tumor-bearing mice; format: in vivo, NOD/SCID mice
[12] = 1 h post injection, 0.37 MBq via tail vein

SMILES: CC(C)[C@H](N)C(=O)N1CCC[C@H]1B(O)O [Val-boroPro]
IC50 [1]: 22 ± 1 nM

SMILES: N#C[C@@H]1CCCN1C(=O)CNC(=O)c1ccnc2ccc(OCCCNC(=O)CCC(C(=O)O)N3CCN(CC(=O)[O-])CCN(CC(=O)[O-])CCN(CC(=O)[O-])CC3)cc12.[111In+3] (stereo partly drawn) [[^111In]QCP02, [^111In]2,2′,2″-(10-(1-Carboxy-4-((3-((4-((2-((S)-2-cyanopyrrolidin-1-yl)-2-oxoethyl)carbamoyl)quinolin-6-yl)oxy)propyl)amino)-4-oxobutyl)-1,4,7,10-tetraazacyclododecane-1,4,7-triyl)triacetate]
binding of the incubated dose [2]: over 30%
binding of the incubated dose [3]: 0.01%
uptake in U87 tumor ([4]; 5 min post injection): over 10 % ID/g
uptake in U87 tumor (peak) ([4]; 30 min post injection): 18.2 % ID/g and 18.16 ± 11.67 % ID/g
uptake in U87 xenograft [4, 12]: 16.09 ± 4.17 % ID/g
uptake in U87 xenografts, blocked ([4]; 6 h post injection, co-injection of non-radioactive QCP02 (50 μg per mouse)): 0.55 ± 0.23 % ID/g
uptake in U87 xenograft relative to PC3 xenograft ([4]; all time points): 3–4 fold
time by which washout of radiotracer in U87 tumors was observed ([4]; post injection): ≤ 28 h
uptake in PC3 xenograft [5, 12]: 4.12 ± 0.36 % ID/g
uptake in PC3 tumor ([5]; all time points): less than 5 % ID/g
retention of uptake in U87 xenografts on SPECT-CT ([6]; 7.4 MBq via tail vein, uptake seen as early as 1 h post injection): up to 10 h
uptake in PC3 xenografts on SPECT-CT ([6]; all imaging time points (1, 3, 6, 10, 28 h)): low uptake

SMILES: N[C@@H](CC(=O)N1CCn2c(nnc2C(F)(F)F)C1)Cc1cc(F)c(F)cc1F [sitagliptin]
effect of pretreatment on QCP01 binding (fluorescence signal) [7]: not inhibited
IC50 [8]: > 100000 nM

NIRF uptake in normal tissues ([11]; 5 nmol QCP01 via tail vein, 30 min after injection): mild degree (moderate in the kidney)
NIRF uptake in PC3 tumors ([11]; 5 nmol QCP01 via tail vein, 30 min until 5 h, washout at 24 h): mild uptake
ex vivo NIRF uptake of excised U87 tumor versus PC3 tumor ([11]; 5, 24, and 48 h after injection): higher QCP01 uptake than the PC3 tumor
SMILES: CC1(C)C(/C=C/C2=C(Oc3ccc(S(=O)(=O)O)cc3)C(=C/C=C3/N(CCCCS(=O)(=O)O)c4ccc(S(=O)(=O)O)cc4C3(C)C)/CCC2)=[N+](CCCCCC(=O)NCCCOc2ccc3nccc(C(=O)NCC(=O)N4CCC[C@H]4C#N)c3c2)c2ccc(S(=O)(=O)[O-])cc21 [QCP01]
concentration at which binding was saturated [9]: 50 nM
lowest concentration at which QCP01 binding was observed [9]: 1.56 nM
binding in FAP-negative cell lines [10]: no specific binding
NIRF uptake in U87 xenografts over time ([11]; 5 nmol QCP01 via tail vein, imaging 0.5-48 h): persisted up to 5 h after injection, with washout after 24 h
